Consider ten compounds from ChEMBL document CHEMBL4376884, “Toward a Rational Design of Polyamine-Based Zinc-Chelating Agents for Cancer Therapies” (J Med Chem, 2020).

SMILES strings stand for the structures. Calls of active or inactive are those of the source. No cut-off for these calls is given here.

One may read the IC50 as the concentration at which inhibition is half-maximal.

Experiment [1] deals with JeKo-1. The experiment in a line: Antiproliferative activity against human JeKo1 cells assessed as reduction in cell viability at 10 uM incubated for 48 hrs by cell titer-glo assay. In kind it is functional, cell-based. Summed up: (§1)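 Cells plated and treated 24 h later with 10 µM compound for 48 h; viable cells quantified by CellTiter-Glo ATP luminescence. Expressed as percentage of viable cells relative to untreated; mean ± SD of three independent experiments, each in triplicate.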
Background: In ATP-based viability assays light output follows the ATP content of the culture.

In experiment [2] the test system is LN-229. Kind of experiment: Antiproliferative activity against human LN229 cells assessed as reduction in cell viability at 10 uM incubated for 48 hrs by cell titer-glo assay. In kind it is functional, cell-based. An outline of the steps: as §1
The test system of experiment [3] is Jurkat. The experiment in a line: Antiproliferative activity against human Jurkat cells assessed as reduction in cell viability at 10 uM incubated for 48 hrs by cell titer-glo assay. It is filed as functional, cell-based. An outline of the steps:
as §1

In experiment [4] the test system is Fibroblast. Kind of experiment: Cytotoxicity against human Fibroblast assessed as reduction in cell viability incubated for 48 hrs by cell titer-glo assay. It is filed as cell-based. Summed up: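 Dose-response: cells plated, treated 24 h later for 48 h, then ATP measured by CellTiter-Glo luminescence. IC50 given as mean ± SD from three independent experiments, each in triplicate. Fibroblasts came from individuals. Cells were kept in RPMI or DMEM with 10% heat-inactivated FBS and penicillin/streptomycin at 37 °C, 5% CO2.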

The nature of experiment [5]: Metal chelating activity assessed as Zn2+-compound complex formation by measuring stability constant for ZnL(OH)2 using pre-Zn2+-complexed compound (ZnL(OH)) in 0.15M NaCl at 298.1K by potentiometric titration analysis. Summed up:
(§2)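 Glass-electrode potentiometric titration with an Ag/AgCl reference in saturated KCl. The electrode was calibrated as an [H+] probe against standardized HCl with CO₂-free NaOH, using Gran's method (pKw 13.73(1)). Range was pH 2.0–11.0, with metal and ligand at 1×10⁻³ to 5×10⁻³ M in 1:1 ratio. At least two curves per compound were merged and fitted with HYPERQUAD.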

Experiment [6] in a line: Metal chelating activity assessed as Zn2+-compound complex formation by measuring stability constant for ZnL in 0.15M NaCl at 298.1K by potentiometric titration analysis. Summed up: as §2
Experiment [7] is described as follows: Metal chelating activity assessed as Zn2+-compound complex formation by measuring stability constant for ZnHL in 0.15M NaCl at 298.1K by potentiometric titration analysis. Summed up: as §2
Experiment [8] is described as follows: Metal chelating activity assessed as Zn2+-compound complex formation by measuring stability constant for ZnL(OH)2 in 0.15M NaCl at 298.1K by potentiometric titration analysis. Summed up:
as §2

A short description of experiment [9]: Metal chelating activity assessed as Zn2+-compound complex formation by measuring stability constant for ZnL(OH) in 0.15M NaCl at 298.1K by potentiometric titration analysis. Summed up:
as §2

Experiment [10] is described as follows: Metal chelating activity assessed as Zn2+-compound complex formation at physiological pH 7.4 by quantum mechanical studies. An outline of the steps: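 Zn2+ complexes modelled by DFT, B3LYP, gas phase. Basis set def2-SV(P), with MDF10 Stuttgart-Dresden effective core potential for Zn and Grimme dispersion correction. Vibrational frequencies and zero-point correction computed for each minimum.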

Experiment [11] has as its system U-87 MG. The experiment in a line: Antiproliferative activity against human U87MG cells assessed as reduction in cell viability at 10 uM incubated for 48 hrs by cell titer-glo assay. The settings on record: U-87MG ATCC. In kind it is functional, cell-based. Summed up:
as §1

A short description of experiment [12]: Metal chelating activity assessed as Zn2+-compound complex formation by measuring stability constant for ZnL(OH) using pre-Zn2+-complexed compound (ZnL) in 0.15M NaCl at 298.1K by potentiometric titration analysis. An outline of the steps:
as §2

Experiment [13] relates to LN-229. Kind of experiment: Metal chelating activity in human LN229 cells assessed as decrease in intracellular concentration of labile zinc ions by measuring reduction in zinquin-Zn2+ complex formation incubated for 12 hrs followed by incubation with fluorophore-zinquin for 30 mins by spectrofluorometric analysis. In kind it is cell-based. Summed up: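 LN229 cells were treated 12 h, trypsinized, pelleted and checked by Trypan Blue. Then 6x10⁶ cells in 1 mL PBS were loaded with Zinquin 25 μM for 30 min at 37 °C in the dark. Fluorescence was read at ex 370/em 475 nm with a 400–600 nm scan, normalized to cell number, untreated set to 100; four independent experiments.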

A short description of experiment [14]: Metal chelating activity assessed as Zn2+-compound complex formation by measuring stability constant for ZnL(OH)2 using pre-Zn2+-complexed compound (ZnL(OH)) in 0.15M NaCl and hydroalcoholic solutions (H2O/EtOH 70:30) at 298.1K by potentiometric titration analysis. Summed up:
as §2

Experiment [15] is described as follows: Metal chelating activity assessed as Zn2+-compound complex formation by measuring stability constant for ZnL in 0.15M NaCl and hydroalcoholic solutions (H2O/EtOH 70:30) at 298.1K by potentiometric titration analysis. Summed up:
as §2

Experiment [16] can be described thus: Metal chelating activity assessed as Zn2+-compound complex formation by measuring stability constant for ZnH2L2 in 0.15M NaCl and hydroalcoholic solutions (H2O/EtOH 70:30) at 298.1K by potentiometric titration analysis. Summed up: (§3)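 Potentiometric titration at pH 2.0–11.0 with Ag/AgCl reference electrode. Glass electrode calibrated against HCl with CO2-free NaOH by Gran's method (pKw = 13.73). Metal and ligand each at 1×10⁻³ to 5×10⁻³ M, 1:1 molar ratio. At least two titration curves per compound, merged and fitted with HYPERQUAD to give stability constants.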

Experiment [17] is described as follows: Metal chelating activity assessed as Zn2+-compound complex formation by measuring stability constant for ZnL(OH) in 0.15M NaCl and hydroalcoholic solutions (H2O/EtOH 70:30) at 298.1K by potentiometric titration analysis. An outline of the steps: as §2
Experiment [18] in a line: Metal chelating activity assessed as Zn2+-compound complex formation by measuring stability constant for ZnL(OH) using pre-Zn2+-complexed compound (ZnL) in 0.15M NaCl and hydroalcoholic solutions (H2O/EtOH 70:30) at 298.1K by potentiometric titration analysis. An outline of the steps:
as §2

Experiment [19] in a line: Metal chelating activity assessed as Zn2+-compound complex formation by measuring stability constant for ZnL(OH)2 in 0.15M NaCl and hydroalcoholic solutions (H2O/EtOH 70:30) at 298.1K by potentiometric titration analysis. Summed up: as §2
Experiment [20] has as its system LN-229. Kind of experiment: Inhibition of colony formation in human LN229 cells at 30 uM incubated for 4 hrs by crystal violet staining based colony counting method. In kind it is functional, cell-based. Summed up: (§4)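 LN229 and PC3 cells treated for 4 h with compound (10 µM) or with etoposide (30 µM positive control), washed, trypsinized and replated at 3000 cells per 60-mm plate. Colonies grown 7–10 days, fixed and stained with 0.5% crystal violet in 70% ethanol, and counted. Reported as percent of control; four independent experiments, each in duplicate.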

The subject of experiment [21] is PC-3. The experiment in a line: Inhibition of colony formation in human PC3 cells at 30 uM incubated for 4 hrs by crystal violet staining based colony counting method. It is filed as functional, cell-based. Summed up: as §4
Experiment [22] deals with DNA. The experiment in a line: Induction of DNA damage in human Z138 cells assessed as increase in gammaH2AX phosphorylation at Ser139 residue at 1 uM incubated for 4 hrs by Flow cytometry analysis. It is filed as cell-based. An outline of the steps:
(§5)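 Z-138 and LN229 cells treated 4 h with 10 µM compound or 1 µM doxorubicin. Fixed in 3.7% formaldehyde on ice, permeabilized with 0.2% Triton X, stained with rabbit anti-pS139 H2A.X (1:400) and Alexa 555 secondary, then analysed by flow cytometry. Fold γH2AX fluorescence versus untreated; mean ± SD of three experiments.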
A general note: A flow cytometer gives signals particle by particle.

Experiment [23] relates to DNA. The experiment in a line: Induction of DNA damage in human LN229 cells assessed as increase in gammaH2AX phosphorylation at Ser139 residue at 1 uM incubated for 4 hrs by Flow cytometry analysis. It is filed as cell-based. Summed up:
as §5

Experiment [24] is described as follows: Metal chelating activity assessed as Zn2+-compound complex formation by measuring stability constant for ZnH2L in 0.15M NaCl at 298.1K by potentiometric titration analysis. Summed up:
as §3

Experiment [25] can be described thus: Metal chelating activity assessed as Zn2+-compound complex formation by measuring stability constant for ZnHL using pre-Zn2+-complexed compound (ZnL) in 0.15M NaCl at 298.1K by potentiometric titration analysis. An outline of the steps: as §2
Experiment [26] in a line: Metal chelating activity assessed as Zn2+-compound complex formation by measuring stability constant for ZnH2L using pre-Zn2+-complexed compound (ZnHL) in 0.15M NaCl at 298.1K by potentiometric titration analysis. An outline of the steps: as §3

In the case of `O=S(=O)(c1cccc2cccnc12)N(CCNCc1ccccn1)CCNCc1ccccn1`, the outcome in experiment [1], in [2] and in experiment [3] was Active.

Turning to `c1ccc(CN(CCN(Cc2ccccn2)Cc2ccccn2)Cc2ccccn2)nc1`, the IC50 in [4] came to 6.7 µM.

For `c1cncc(CNCCN(CCNCc2cccnc2)Cc2ccc3ccccc3c2)c1`, the log K in experiment [5] is -9.54; in experiment [6], 6.04; in experiment [7], 14.1; in experiment [8], -12.1; in experiment [9], -2.56; in [12] it was -8.6. The outcome in experiment [1], in experiment [2], in [3], in experiment [11] and in experiment [13] was inactive. In addition, in experiment [10], the Activity amounted to 63.4%.

`O=S(=O)(c1cccc2ccccc12)N(CCNCc1ccccn1)CCNCc1ccccn1`: the log K in [5] is -10.3; in [6], 7.53; in experiment [8], -11.8; in [9], -1.48; in [12], -10. In addition, the result in experiment [1], in experiment [2], in [3] and in experiment [11] was Active. Also, the outcome in [13] was inactive.

Turning to `CN(CCNCc1ccncc1)CCNCc1ccncc1`, the log K is -9.68 in experiment [14]; 6.57 in [15]; 24.3 in experiment [16]; -2.6 in experiment [17]; -9.17 in [18]; -12.3 in [19]. For the same compound, the outcome in [1], in experiment [2], in experiment [3], in [11] and in [13] was inactive.

Turning to `c1ccc2cc(CN(CCNCc3ccncc3)CCNCc3ccncc3)ccc2c1`, the log K was -8.67 in [5]; 4.72 in experiment [6]; -12.9 in experiment [8]; -4.22 in [9]; -8.99 in experiment [12]. In addition, the outcome in experiment [1], in [2], in experiment [3], in [11] and in experiment [13] was inactive. Also, in experiment [10], the Activity was determined as 60.7%.

For the compound `COc1cc([C@@H]2c3cc4c(cc3[C@@H](O[C@@H]3O[C@@H]5CO[C@@H](C)O[C@H]5[C@H](O)[C@H]3O)[C@H]3COC(=O)[C@H]23)OCO4)cc(OC)c1O`, the inhibition result in experiment [20] and in [21] was “Active” in each case.

Take `O=C(NCCN(CCNC(=O)c1ccccn1)Cc1ccc2ccccc2c1)c1ccccn1`: the outcome in [10] was Active. The result in [13] was inactive.

Turning to `COc1cccc2c1C(=O)c1c(O)c3c(c(O)c1C2=O)C[C@@](O)(C(=O)CO)C[C@@H]3O[C@H]1C[C@H](N)[C@H](O)[C@H](C)O1`, the outcome in experiment [22] and in experiment [23] was Active.

With `CN(C)c1cccc2c(S(=O)(=O)N(CCNCc3ccccn3)CCNCc3ccccn3)cccc12`, the log K in [5] was -10.4; in experiment [24] it was 17.5; in experiment [6] it was 8.38; in experiment [7], 13; in experiment [8], -11.5; in experiment [25] it was 4.61. Besides, the log K in experiment [26] was 4.5; in experiment [9], -1.17; in experiment [12], -9.55. Further, the outcome in experiment [1], in experiment [2], in experiment [3], in experiment [10] and in experiment [11] was Active. Further, in [13], the outcome was inactive.
